From ChEMBL document CHEMBL1145172, “From the potent and selective mu opioid receptor agonist H-Dmt-d-Arg-Phe-Lys-NH(2) to the potent delta antagonist H-Dmt-Tic-Phe-Lys(Z)-OH” (J Med Chem, 2005)
Where a SMILES comes first, the peptide text is derived from it. [ ]: non-standard residue; d: D form. The star is where a group is joined. Dmt = Cc1cc(O)cc(C)c1C[C@H](N)C(=O)O; Tic = O=C(O)[C@@H]1Cc2ccccc2CN1; Cbz = O=C(OCc1ccccc1)*

Experiments:
Mu-type opioid receptor = Mu-type opioid receptor (Cavia porcellus, UniProt P97266); experiment: Agonist activity against mu opioid receptor of guinea pig ileum; assay type: functional, tissue-based
Chain of Mu-type opioid receptor (P97266 whole entry): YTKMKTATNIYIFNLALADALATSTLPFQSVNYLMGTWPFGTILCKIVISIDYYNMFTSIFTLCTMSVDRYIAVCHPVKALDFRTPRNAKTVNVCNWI
How it was run: (§1)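 Electrically stimulated isolated tissue: guinea pig ileum for μ and mouse vas deferens for δ. Agonist IC50 taken from dose–response curves. Values are mean ± SE from at least five fresh tissue samples.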

[1] = Inhibition constant against synaptosomal Delta Opioid Receptor
How it was run: (§2)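 Competitive binding on synaptosomal membranes from several separate preparations, run as independent duplicate assays with five to eight peptide doses each. Ki derived by the Cheng–Prusoff relation. Values reported as mean ± SE with n repetitions.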

[2] = Inhibition constant against synaptosomal Mu opioid receptor; how it was run: as §2
[3] = molecular target: T1, Delta-type opioid receptor (Mus musculus, UniProt P32300); experiment: Agonistic activity against delta opioid receptor of mouse vas deferens assay; assay type: functional, tissue-based; how it was run: as §1
T1 sequence (P32300 whole entry): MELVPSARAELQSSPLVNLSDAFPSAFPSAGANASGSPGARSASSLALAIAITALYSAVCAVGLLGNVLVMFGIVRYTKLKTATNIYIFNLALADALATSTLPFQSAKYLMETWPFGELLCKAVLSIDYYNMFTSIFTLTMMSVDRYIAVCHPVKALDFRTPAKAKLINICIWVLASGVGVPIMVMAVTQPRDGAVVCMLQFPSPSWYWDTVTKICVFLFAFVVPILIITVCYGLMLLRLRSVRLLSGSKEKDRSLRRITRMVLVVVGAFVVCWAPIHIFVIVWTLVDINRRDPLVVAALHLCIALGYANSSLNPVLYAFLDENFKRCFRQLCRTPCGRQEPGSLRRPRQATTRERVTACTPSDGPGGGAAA

[4] = molecular target: Opioid receptors; mu & delta (Homo sapiens) (UniProt P41143+P35372); experiment: Selectivity for synaptosomal Mu rather than Delta Opioid Receptors; assay type: protein assay
Chain of Opioid receptors; mu & delta (Homo sapiens) (P35372 whole entry, looked up): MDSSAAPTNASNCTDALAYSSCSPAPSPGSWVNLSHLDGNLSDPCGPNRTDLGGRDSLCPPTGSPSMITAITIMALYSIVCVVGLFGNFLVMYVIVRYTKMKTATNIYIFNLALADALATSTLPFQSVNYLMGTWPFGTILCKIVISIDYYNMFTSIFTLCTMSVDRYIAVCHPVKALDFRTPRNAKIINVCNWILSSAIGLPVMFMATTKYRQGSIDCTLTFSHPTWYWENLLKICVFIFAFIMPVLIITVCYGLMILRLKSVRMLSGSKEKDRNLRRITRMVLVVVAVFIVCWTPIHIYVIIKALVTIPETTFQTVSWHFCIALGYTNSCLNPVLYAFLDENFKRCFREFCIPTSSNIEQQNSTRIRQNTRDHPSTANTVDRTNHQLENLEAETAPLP
Chain of Opioid receptors; mu & delta (Homo sapiens) (P41143 whole entry, looked up): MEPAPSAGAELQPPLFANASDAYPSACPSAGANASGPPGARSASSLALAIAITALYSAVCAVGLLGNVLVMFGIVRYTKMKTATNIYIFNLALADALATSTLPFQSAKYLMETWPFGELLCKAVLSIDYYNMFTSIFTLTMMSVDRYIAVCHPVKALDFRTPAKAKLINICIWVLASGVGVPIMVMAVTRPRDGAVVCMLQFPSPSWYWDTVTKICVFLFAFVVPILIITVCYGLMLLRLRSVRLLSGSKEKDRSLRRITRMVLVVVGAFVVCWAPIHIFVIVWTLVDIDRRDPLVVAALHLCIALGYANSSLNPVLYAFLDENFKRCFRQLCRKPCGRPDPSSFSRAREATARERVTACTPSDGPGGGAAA

[5] = molecular target: T1, Delta-type opioid receptor; experiment: Antagonist activity in mouse vas deferens assay; assay type: functional, tissue-based; details: read-out: pA2 (converted)
How it was run: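 Electrically stimulated mouse vas deferens, with deltorphin C as the δ agonist. Antagonism expressed as pA2: the negative log of the molar antagonist concentration that doubles the agonist concentration needed to restore the original submaximal response.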

SMILES	IC50 (Mu-type opioid receptor) [nM]	Ki [1] [nM]	Ki [2] [nM]	IC50 [3] [nM]	Selectivity [4]	Kb [5] [nM]
Cc1cc(O)cc(C)c1C[C@H](N)C(=O)N[C@H](CCC/N=C(/N)N[N+](=O)[O-])C(=O)N[C@@H](Cc1ccccc1)C(=O)N[C@@H](CCCCNC(=O)OCc1ccccc1)C(=O)O	63	47.6	1.45	682	–	–
Cc1cc(O)cc(C)c1C[C@H](N)C(=O)N[C@H](CCCN=C(N)N[N+](=O)[O-])C(=O)N[C@@H](Cc1ccccc1)C(=O)N[C@@H](CCCCNC(=O)OCc1ccccc1)C(N)=O	0.509	24.2	0.15	1.69	–	–
Cc1cc(O)cc(C)c1C[C@H](N)C(=O)N1Cc2ccccc2C[C@H]1C(=O)N[C@@H](Cc1ccccc1)C(=O)N[C@@H](CCCCNC(=O)OCc1ccccc1)C(N)=O (H-[Dmt][Tic]FK(Cbz)-NH2)	1890	0.23	1.14	> 10000	5	3.8
Cc1cc(O)cc(C)c1C[C@H](N)C(=O)N1Cc2ccccc2C[C@H]1C(=O)N[C@@H](Cc1ccccc1)C(=O)N[C@@H](CCCCNC(=O)OCc1ccccc1)C(=O)O (H-[Dmt][Tic]FK(Cbz)-OH)	> 10000	–	–	> 10000	145	0.00372
